From ChEMBL document CHEMBL1144515, “Synthesis, in vitro evaluation, and SAR studies of a potential antichagasic 1H-pyrazolo[3,4-b]pyridine series” (Bioorg Med Chem, 2007) come the findings set out here.

In brackets after ≈: the same amount, converted by molar mass. Some results are limits rather than exact numbers.

The test system of this test is Trypanosoma cruzi. As to the kind of experiment: Antiparasitic activity against Trypanosoma cruzei Y blood stream trypomastigotes. It counts as functional, organism-based. Summed up: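 Mouse infected blood diluted with healthy mouse blood and fetal bovine serum to about 106 trypomastigotes/mL; compounds from DMSO stocks added at final 10, 100, 250, 500 and 1000 µg/mL. Incubated 4 °C, 24 h with constant shaking; untreated and crystal violet-treated controls; triplicate. Trypomastigotes counted, % lysis versus untreated; IC50 taken as 50% activity concentration.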
`Cc1nn(-c2ccccc2)c2nc(-c3ccc([N+](=O)[O-])cc3)cc(C(=O)NN)c12` gave an IC50 of 533 mg/L (≈ 1370 µM).
In turn, `COc1ccc(-c2cc(C(=O)N/N=C\c3ccc(O)cc3)c3c(C)nn(-c4ccccc4)c3n2)cc1` had an IC50 of 332 mg/L (≈ 694 µM).
Take `Cc1nn(-c2ccccc2)c2nc(-c3ccc(Cl)cc3)cc(C(=O)N/N=C\c3ccc([N+](=O)[O-])cc3)c12`: the IC50 came out at 108 mg/L (≈ 212 µM).
In the case of `Cc1nn(-c2ccccc2)c2nc(-c3ccccc3)cc(C(=O)NN)c12`, the IC50 was found to be 782 mg/L (≈ 2280 µM).
As for `Cc1nn(-c2ccccc2)c2nc(-c3ccc(Cl)cc3)cc(C(=O)NN)c12`, the figure is 211 mg/L (≈ 558 µM); as for `Cc1nn(-c2ccccc2)c2nc(-c3ccc(C#N)cc3)cc(C(=O)NN)c12`, 341 mg/L (≈ 926 µM); as for `COc1ccc(-c2cc(C(=O)N/N=C\c3ccc([N+](=O)[O-])cc3)c3c(C)nn(-c4ccccc4)c3n2)cc1`, more than 1500 mg/L.
Consider `Cc1nn(-c2ccccc2)c2nc(-c3ccc(C#N)cc3)cc(C(=O)N/N=C\c3ccc(F)cc3)c12`, for which the IC50 is 378 mg/L (≈ 797 µM).
With `CCOc1ccc(-c2cc(C(=O)N/N=C\c3ccc(F)cc3)c3c(C)nn(-c4ccccc4)c3n2)cc1`, the IC50 worked out at 39.3 mg/L (≈ 79.6 µM).
With `Cc1nn(-c2ccccc2)c2nc(-c3ccccc3)cc(C(=O)N/N=C\c3ccc(O)cc3)c12`, half-maximal inhibition (IC50) required 1.9 mg/L (≈ 4.25 µM).
Compound `Cc1nn(-c2ccccc2)c2nc(-c3ccccc3)cc(C(=O)N/N=C\c3ccc(F)cc3)c12` yielded an IC50 of 88.9 mg/L (≈ 198 µM).
`CCOc1ccc(-c2cc(C(=O)N/N=C\c3ccc(O)cc3)c3c(C)nn(-c4ccccc4)c3n2)cc1` registered an IC50 of 170 mg/L (≈ 345 µM).
Regarding `CCOc1ccc(-c2cc(C(=O)N/N=C\c3ccc([N+](=O)[O-])cc3)c3c(C)nn(-c4ccccc4)c3n2)cc1`, the IC50 is 1180 mg/L (≈ 2260 µM).
Take `CCOc1ccc(-c2cc(C(=O)NN)c3c(C)nn(-c4ccccc4)c3n2)cc1`: the IC50 came to 439 mg/L (≈ 1130 µM).
In the case of `Cc1nn(-c2ccccc2)c2nc(-c3ccc(Cl)cc3)cc(C(=O)N/N=C\c3ccc(O)cc3)c12`, the IC50 turned out to be 71.8 mg/L (≈ 149 µM).
On to `Cc1nn(-c2ccccc2)c2nc(-c3ccc(C#N)cc3)cc(C(=O)N/N=C\c3ccc([N+](=O)[O-])cc3)c12`, for which the IC50 worked out at 37.3 mg/L (≈ 74.4 µM).
As to `COc1ccc(-c2cc(C(=O)NN)c3c(C)nn(-c4ccccc4)c3n2)cc1`, inhibition was half-maximal at 781 mg/L (≈ 2090 µM) (IC50).
With `Cc1nn(-c2ccccc2)c2nc(-c3ccc(Cl)cc3)cc(C(=O)N/N=C\c3ccc(F)cc3)c12`, 197 mg/L (≈ 407 µM) corresponded to half-maximal inhibition (IC50).
In the case of `Cc1nn(-c2ccccc2)c2nc(-c3ccc(C#N)cc3)cc(C(=O)N/N=C\c3ccc(O)cc3)c12`, the IC50 was 260 mg/L (≈ 551 µM).
Consider `COc1ccc(-c2cc(C(=O)N/N=C\c3ccc(F)cc3)c3c(C)nn(-c4ccccc4)c3n2)cc1`, for which inhibition was half-maximal at 1460 mg/L (≈ 3050 µM) (IC50).
Compound `Cc1nn(-c2ccccc2)c2nc(-c3ccccc3)cc(C(=O)N/N=C\c3ccc([N+](=O)[O-])cc3)c12` yielded a 50% inhibitory concentration (IC50) of 95.3 mg/L (≈ 200 µM).
In the case of `Cc1nn(-c2ccccc2)c2nc(-c3ccccc3)cc(C(=O)N/N=C\c3ccccc3)c12`, the IC50 worked out at 205 mg/L (≈ 476 µM).
